Measured values from ChEMBL document CHEMBL1142972, “Novel N-substituted indol-3-ylglyoxylamides probing the LDi and L1/L2 lipophilic regions of the benzodiazepine receptor site in search for subtype-selective ligands” (J Med Chem, 2007).
The source made the active and inactive calls. The rule behind the calls is not given here.

Tests used:
Bos taurus = organism: Bos taurus; assay: Displacement of [3H]flumazenil from benzodiazepine receptor in bovine brain membranes at 10 uM; assay type: cell membranes
How it was run: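 Bovine cerebral cortex membranes, freeze-thawed once and washed in 50 mM Tris-citrate pH 7.4, used for competition against [3H]flumazenil. Test compound at a fixed 10 µM; read-out is % inhibition of specific binding, as mean of three determinations run in triplicate.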

[1] = Displacement of [3H]flumazenil from benzodiazepine receptor in bovine brain membranes; assay type: cell membranes, Bos taurus
[2] = biological target: GABA-A receptor; alpha-1/beta-2/gamma-2 (Rattus norvegicus, UniProt P18508+P62813+P63138); assay: Displacement of [3H]flumazenil from rat GABAA alpha-1-beta-2-gamma-2 expressed in HEK293 cells; assay type: cell-based
Chain of GABA-A receptor; alpha-1/beta-2/gamma-2 (P18508 whole entry): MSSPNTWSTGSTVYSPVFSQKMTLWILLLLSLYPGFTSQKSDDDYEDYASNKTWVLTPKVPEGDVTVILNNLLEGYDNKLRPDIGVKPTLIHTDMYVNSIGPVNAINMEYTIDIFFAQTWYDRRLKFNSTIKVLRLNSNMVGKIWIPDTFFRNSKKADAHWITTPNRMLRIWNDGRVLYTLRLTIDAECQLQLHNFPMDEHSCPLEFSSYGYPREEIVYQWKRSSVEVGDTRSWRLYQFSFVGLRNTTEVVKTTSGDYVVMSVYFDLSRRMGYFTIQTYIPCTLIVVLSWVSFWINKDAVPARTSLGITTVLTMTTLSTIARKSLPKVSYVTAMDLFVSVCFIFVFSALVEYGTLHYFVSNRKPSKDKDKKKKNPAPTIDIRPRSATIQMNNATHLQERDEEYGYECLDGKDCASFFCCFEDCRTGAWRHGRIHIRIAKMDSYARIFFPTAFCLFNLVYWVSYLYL
Chain of GABA-A receptor; alpha-1/beta-2/gamma-2 (P62813 whole entry): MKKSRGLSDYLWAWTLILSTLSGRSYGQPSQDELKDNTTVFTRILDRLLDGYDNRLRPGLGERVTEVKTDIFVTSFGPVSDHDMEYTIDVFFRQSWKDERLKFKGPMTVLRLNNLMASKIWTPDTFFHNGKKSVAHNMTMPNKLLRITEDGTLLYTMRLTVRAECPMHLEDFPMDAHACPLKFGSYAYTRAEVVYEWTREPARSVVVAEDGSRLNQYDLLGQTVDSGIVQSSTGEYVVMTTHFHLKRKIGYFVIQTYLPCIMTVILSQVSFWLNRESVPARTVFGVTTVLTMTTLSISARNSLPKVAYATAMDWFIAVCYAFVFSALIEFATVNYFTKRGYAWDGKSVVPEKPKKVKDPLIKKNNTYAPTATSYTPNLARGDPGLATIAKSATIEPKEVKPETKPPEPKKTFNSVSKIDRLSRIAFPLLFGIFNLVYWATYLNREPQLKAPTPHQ
Chain of GABA-A receptor; alpha-1/beta-2/gamma-2 (P63138 whole entry): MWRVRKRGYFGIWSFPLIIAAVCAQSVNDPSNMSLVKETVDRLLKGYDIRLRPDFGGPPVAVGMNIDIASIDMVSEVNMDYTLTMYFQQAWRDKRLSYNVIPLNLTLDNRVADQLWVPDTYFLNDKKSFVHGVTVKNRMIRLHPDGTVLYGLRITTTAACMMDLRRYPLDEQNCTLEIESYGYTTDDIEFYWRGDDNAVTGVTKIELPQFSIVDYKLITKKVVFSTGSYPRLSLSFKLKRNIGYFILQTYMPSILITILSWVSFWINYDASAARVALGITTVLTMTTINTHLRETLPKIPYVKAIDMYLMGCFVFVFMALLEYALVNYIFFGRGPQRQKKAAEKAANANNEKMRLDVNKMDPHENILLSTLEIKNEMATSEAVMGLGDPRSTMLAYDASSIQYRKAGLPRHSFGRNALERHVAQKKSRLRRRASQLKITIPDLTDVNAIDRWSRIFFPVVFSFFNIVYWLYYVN
How it was run: (§1)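 Crude membranes from HEK293 cells stably expressing rat GABAA subtypes, cells grown in DMEM/F-12 with 10% FBS at 37 °C, 5% CO2. Homogenized in 10 mM potassium phosphate pH 7.4, spun at 48 000g for 30 min at 4 °C, washed twice, resuspended with 100 mM KCl. [3H]flumazenil displacement; Ki as mean ± SEM of three determinations in triplicate.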

[3] = biological target: GABA A receptor alpha-2/beta-2/gamma-2 (Rattus norvegicus, UniProt P18508+P23576+P63138); assay: Displacement of [3H]flumazenil from rat GABAA alpha-2-beta-2-gamma-2 expressed in HEK293 cells; assay type: cell-based; how it was run: as §1
Chain of GABA A receptor alpha-2/beta-2/gamma-2 (P18508 whole entry): as the sequence (P18508 whole entry) above
Chain of GABA A receptor alpha-2/beta-2/gamma-2 (P23576 whole entry): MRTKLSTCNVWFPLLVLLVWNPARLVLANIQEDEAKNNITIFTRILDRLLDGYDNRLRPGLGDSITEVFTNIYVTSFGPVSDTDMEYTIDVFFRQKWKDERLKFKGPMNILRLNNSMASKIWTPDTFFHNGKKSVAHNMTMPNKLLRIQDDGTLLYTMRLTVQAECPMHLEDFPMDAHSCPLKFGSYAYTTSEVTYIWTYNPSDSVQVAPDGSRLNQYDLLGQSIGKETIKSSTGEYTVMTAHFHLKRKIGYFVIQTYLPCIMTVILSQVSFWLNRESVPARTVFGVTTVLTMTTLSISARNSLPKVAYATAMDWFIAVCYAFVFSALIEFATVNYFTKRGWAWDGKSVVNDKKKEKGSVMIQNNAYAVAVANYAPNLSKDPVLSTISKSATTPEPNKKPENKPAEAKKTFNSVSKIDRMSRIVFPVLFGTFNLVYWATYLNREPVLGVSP
Chain of GABA A receptor alpha-2/beta-2/gamma-2 (P63138 whole entry): as the sequence (P63138 whole entry) above

[4] = biological target: GABA A receptor alpha-5/beta-3/gamma-2 (Rattus norvegicus) (UniProt P18508+P19969+P63079); assay: Displacement of [3H]flumazenil from rat GABAA alpha-5-beta-3-gamma-2 expressed in HEK293 cells at 10 uM; assay type: cell-based
How it was run: (§2)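 [3H]flumazenil competition in membranes of HEK293 cells stably expressing rat GABAA subtypes, prepared in 10 mM potassium phosphate pH 7.4 (48 000g, 4 °C, two washes, final buffer with 100 mM KCl). Single test concentration of 10 µM; % inhibition of specific binding, mean ± SEM of three determinations in triplicate.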

[5] = biological target: GABA A receptor alpha-2/beta-2/gamma-2 (Rattus norvegicus) (UniProt P18508+P23576+P63138); assay: Displacement of [3H]flumazenil from rat GABAA alpha-2-beta-2-gamma-2 expressed in HEK293 cells at 10 uM; assay type: cell-based; how it was run: as §2
[6] = biological target: GABA A receptor alpha-5/beta-3/gamma-2 (Rattus norvegicus, UniProt P18508+P19969+P63079); assay: Displacement of [3H]flumazenil from rat GABAA alpha-5-beta-3-gamma-2 expressed in HEK293 cells; assay type: cell-based; how it was run: as §1
Chain of GABA A receptor alpha-5/beta-3/gamma-2 (P18508 whole entry): as the sequence (P18508 whole entry) above
Chain of GABA A receptor alpha-5/beta-3/gamma-2 (P19969 whole entry): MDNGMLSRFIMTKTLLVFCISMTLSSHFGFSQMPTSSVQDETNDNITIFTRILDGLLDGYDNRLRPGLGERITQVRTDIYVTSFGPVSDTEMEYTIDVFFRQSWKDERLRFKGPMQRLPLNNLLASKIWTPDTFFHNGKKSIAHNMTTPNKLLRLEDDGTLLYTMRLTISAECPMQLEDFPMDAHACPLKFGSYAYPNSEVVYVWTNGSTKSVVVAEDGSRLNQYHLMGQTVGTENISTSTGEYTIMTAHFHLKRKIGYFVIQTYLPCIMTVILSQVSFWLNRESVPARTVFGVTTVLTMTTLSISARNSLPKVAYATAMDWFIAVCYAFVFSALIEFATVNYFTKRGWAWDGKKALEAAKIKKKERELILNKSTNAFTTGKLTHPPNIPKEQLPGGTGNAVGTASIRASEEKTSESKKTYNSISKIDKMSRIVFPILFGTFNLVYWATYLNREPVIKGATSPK
Chain of GABA A receptor alpha-5/beta-3/gamma-2 (P63079 whole entry): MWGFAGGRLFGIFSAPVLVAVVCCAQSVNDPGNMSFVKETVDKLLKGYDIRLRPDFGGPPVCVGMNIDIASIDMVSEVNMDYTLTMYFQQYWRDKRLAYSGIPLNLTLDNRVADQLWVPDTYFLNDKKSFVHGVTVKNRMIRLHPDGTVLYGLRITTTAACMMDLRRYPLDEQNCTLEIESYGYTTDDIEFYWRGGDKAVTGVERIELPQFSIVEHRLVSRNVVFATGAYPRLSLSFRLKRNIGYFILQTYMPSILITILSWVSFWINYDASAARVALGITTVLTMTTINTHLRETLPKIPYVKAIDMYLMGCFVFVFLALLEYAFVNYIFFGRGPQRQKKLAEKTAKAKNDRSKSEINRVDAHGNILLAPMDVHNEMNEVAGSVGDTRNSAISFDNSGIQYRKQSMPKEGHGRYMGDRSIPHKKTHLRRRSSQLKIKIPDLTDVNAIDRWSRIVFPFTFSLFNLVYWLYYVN

[7] = biological target: GABA-A receptor; alpha-1/beta-2/gamma-2 (Rattus norvegicus) (UniProt P18508+P62813+P63138); assay: Agonist activity at rat GABAA alpha-1-beta-2-gamma-2 expressed in HEK293 cells assessed as chloride influx; assay type: functional, cell-based
Mus musculus = assay: Decrease in spontaneous motor activity in Balb/C mouse at 10 mg/kg, ip; assay type: functional, organism-based; design: dose 10 mg/kg

| Compound | inhibition (Bos taurus) | Ki [1] | Ki [2] | further results |
| --- | --- | --- | --- | --- |
| CCC(C)NC(=O)C(=O)c1c[nH]c2ccccc12 (stereo unspecified) | 34% |  |  |  |
| CCc1ccc(CNC(=O)C(=O)c2c[nH]c3ccccc23)cc1 |  | 2160 nM | 559 nM | Ki [3]: 1600 nM; inhibition [4]: 40% |
| O=C(NCc1ccccc1)C(=O)c1c[nH]c2ccccc12 |  | 120 nM | 346 nM | inhibition [5]: 39%; inhibition [4]: 46% |
| CCCCNC(=O)C(=O)c1c[nH]c2ccc([N+](=O)[O-])cc12 |  | 110 nM | 125 nM | Ki [3]: 553 nM; Ki [6]: 943 nM |
| C[Si](C)(C)CC#Cc1ccc(CNC(=O)C(=O)c2c[nH]c3ccc([N+](=O)[O-])cc23)cc1 | 0% |  |  |  |
| CC(C)NC(=O)C(=O)c1c[nH]c2ccc([N+](=O)[O-])cc12 |  | 57.8 nM | 15 nM | Ki [3]: 175 nM; Ki [6]: 498 nM |
| O=C(NCc1ccccc1)C(=O)c1c[nH]c2ccc([N+](=O)[O-])cc12 |  | 117 nM | 65 nM | inhibition [5]: 32%; inhibition [4]: 44% |
| Cc1ccc(CNC(=O)C(=O)c2c[nH]c3ccc([N+](=O)[O-])cc23)cc1 |  | 88 nM | 31.3 nM | inhibition [5]: 0%; inhibition [4]: 0%; Activity [7]: 78%; Activity (Mus musculus): Active |
| O=C(NCc1ccc(Br)cc1)C(=O)c1c[nH]c2ccccc12 |  | 93 nM | 17 nM | Ki [3]: 81 nM; Ki [6]: 1440 nM |
| CC(C)CNC(=O)C(=O)c1c[nH]c2ccccc12 | 43% |  |  |  |
| Cc1ccc(-c2nc3ccc(C)cn3c2CC(=O)N(C)C)cc1 |  |  |  | Activity (Mus musculus): Active |
| CCC(C)NC(=O)C(=O)c1c[nH]c2ccc([N+](=O)[O-])cc12 (stereo unspecified) |  | 412 nM |  |  |
| Cc1ccc(CNC(=O)C(=O)c2c[nH]c3ccccc23)cc1 |  | 606 nM |  |  |
| CCCCNC(=O)C(=O)c1c[nH]c2ccccc12 |  | 3720 nM | 1170 nM | inhibition [5]: 7%; inhibition [4]: 28% |
| CCCCCNC(=O)C(=O)c1c[nH]c2ccc([N+](=O)[O-])cc12 |  | 4100 nM |  |  |
| CCCCCNC(=O)C(=O)c1c[nH]c2ccccc12 |  | 1480 nM |  |  |
| CC#Cc1ccc(CNC(=O)C(=O)c2c[nH]c3ccccc23)cc1 |  | 3280 nM | 881 nM | inhibition [5]: 16%; inhibition [4]: 13% |

| Compound | inhibition (Bos taurus) | Ki [1] | Ki [2] | further results |
| --- | --- | --- | --- | --- |
| C[Si](C)(C)C#Cc1ccc(CNC(=O)C(=O)c2c[nH]c3ccc([N+](=O)[O-])cc23)cc1 | 21% |  |  |  |
| CC(C)(C)NC(=O)C(=O)c1c[nH]c2ccc([N+](=O)[O-])cc12 |  | 2800 nM |  |  |
| O=C(NCc1ccc(Br)cc1)C(=O)c1c[nH]c2ccc([N+](=O)[O-])cc12 | 31% |  |  |  |
| CC(C)NC(=O)C(=O)c1c[nH]c2ccccc12 |  | 2690 nM |  |  |
| CC#Cc1ccc(CNC(=O)C(=O)c2c[nH]c3ccc([N+](=O)[O-])cc23)cc1 | 0% |  |  |  |
| CN1C(=O)CN=C(c2ccccc2)c2cc(Cl)ccc21 [DIAZEPAM] |  | 10 nM |  | Activity [7]: 72% |
| CC(C)CNC(=O)C(=O)c1c[nH]c2ccc([N+](=O)[O-])cc12 | 5% |  |  |  |
| C#Cc1ccc(CNC(=O)C(=O)c2c[nH]c3ccc([N+](=O)[O-])cc23)cc1 | 28% |  |  |  |
| CCc1ccc(CNC(=O)C(=O)c2c[nH]c3ccc([N+](=O)[O-])cc23)cc1 | 42% |  |  |  |
| CCCCCCNC(=O)C(=O)c1c[nH]c2ccccc12 |  | 1650 nM |  |  |
| CCCCCCNC(=O)C(=O)c1c[nH]c2ccc([N+](=O)[O-])cc12 | 53% |  |  |  |
| O=C1CN=C(c2ccccc2Cl)c2cc([N+](=O)[O-])ccc2N1 [CLONAZEPAM] |  | 0.85 nM |  |  |
| C[Si](C)(C)C#Cc1ccc(CNC(=O)C(=O)c2c[nH]c3ccccc23)cc1 | 29% |  |  |  |
| C[Si](C)(C)CC#Cc1ccc(CNC(=O)C(=O)c2c[nH]c3ccccc23)cc1 | 3% |  |  |  |
| C#Cc1ccc(CNC(=O)C(=O)c2c[nH]c3ccccc23)cc1 |  | 164 nM | 250 nM | Ki [3]: 414 nM; Ki [6]: 1150 nM |
| CC(C)(C)NC(=O)C(=O)c1c[nH]c2ccccc12 | 7% |  |  |  |
